# Screens: PubChem BioAssay, The Scripps Research Institute Molecular Screening Center
# M5 PAM: positive allosteric modulators of human muscarinic M5 receptor | P08912 | AID 624038 | CHO-K1 hM5, Fluo-8 calcium, ACh EC20 PAM; 0% = ACh EC20, 100% = ACh EC100 | activation, % at 3 µM | 0.3% of 360,000 active;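 active means activation above the run cutoff, the mean activation of all test compounds plus 3 SD, cut at about 18% in these data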
# Target sequence (P08912 whole entry, looked up): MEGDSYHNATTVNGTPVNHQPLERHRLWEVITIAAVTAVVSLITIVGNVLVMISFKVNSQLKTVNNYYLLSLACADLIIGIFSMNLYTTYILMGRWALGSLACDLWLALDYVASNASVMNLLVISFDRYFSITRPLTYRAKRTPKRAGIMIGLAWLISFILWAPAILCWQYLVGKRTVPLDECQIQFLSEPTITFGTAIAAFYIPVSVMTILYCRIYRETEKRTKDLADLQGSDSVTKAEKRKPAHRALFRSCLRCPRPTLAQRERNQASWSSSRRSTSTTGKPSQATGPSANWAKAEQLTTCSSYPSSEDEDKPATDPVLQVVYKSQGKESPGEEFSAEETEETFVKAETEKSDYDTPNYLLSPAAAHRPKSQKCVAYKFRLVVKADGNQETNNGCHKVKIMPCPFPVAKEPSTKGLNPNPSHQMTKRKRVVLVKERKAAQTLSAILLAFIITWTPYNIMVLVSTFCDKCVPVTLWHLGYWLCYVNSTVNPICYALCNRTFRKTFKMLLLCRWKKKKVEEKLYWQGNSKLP
#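 system = human M5 receptor in CHO-K1 cells | compound = one concentration, 3 µM final (nominal) | schedule = Post-acetylcholine fluorescence recording 140 s | signal = Fluo-8 calcium dye fluorescence, kinetic read | benchmarks = low control EC20 acetylcholine (0%), high control EC100 acetylcholine (100%) | repeats = singlicate, one well per test compound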
# M5 ag: CHRM5 agonism in calcium assay. CHO-K1 hM5 cells, Fluo-8 calcium fluorescence; 0% DMSO wells, 100% maximal acetylcholine response. activation, % at 3 µM. 0.19% of 360,000 active. AID 624037;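 active means activation above the run's mean over test compounds plus 3 SD, cut at about 23% in these data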;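 further: signal is peak over basal fluorescence ratio across the kinetic read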
# M5 antag: antagonists of human muscarinic M5 receptor (CHRM5) | P08912 | CHO-hM5 cells, Fluo-8 calcium fluorescence, ACh EC80 | inhibition, % at 3 µM | 0.59% of 360,000 active;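 active means inhibition above a per-plate cutoff, the mean of that plate's test compounds plus 3 SD, cut at about 27% in these data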;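 further: 0% = acetylcholine EC80 with DMSO and 100% = DMSO without agonist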
# M4 PAM: potentiates acetylcholine response at human M4 receptor. P08173. CHO-K1 hM4/Gqi5, Fluo-8 calcium fluorescence, ACh EC20; 0% = ACh EC20, 100% = maximal ACh. activation, % at 3 µM. 0.4% of 360,000 active. AID 624126;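 active means activation above its plate's cutoff, the mean activation of sample wells plus 3 SD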
# CHRM4 agonist: CHRM4 agonism in calcium assay | CHO-K1 hM4/Gqi5, Fluo-8 calcium fluorescence; vehicle 0%, full acetylcholine response 100% | activation, % at 3 µM | 0.14% of 360,000 active | AID 624127;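 active means activation above the run mean over all test wells plus 3 SD, cut at about 32% in these data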;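 further: peak over basal fluorescence ratio per well then scaled between controls; 0% = DMSO wells and 100% = acetylcholine at EC100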
# CHRM4 antagonist: CHRM4 antagonism in calcium assay | AID 624125 | inhibition, % at 3 µM | 0.73% of 360,000 active | CHO-hM4 cells, ACh EC80, Fluo-8 calcium fluorescence | P08173;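 active means inhibition above its plate's cutoff, the mean inhibition of sample wells plus 3 SD, cut at about 27% in these data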;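 further: 0% = acetylcholine EC80 with DMSO and 100% = DMSO without agonist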
# The depositor's hits bear a star. A selection: hits, their analogues and other compounds. The true share with any hit is near 1.9%.
SMILES,M5 PAM,M5 ag,M5 antag,M4 PAM,CHRM4 agonist,CHRM4 antagonist
CCc1nc2ccc(C(=O)N(CC)CCN(C)C)cn2c1N(C)CCCc1ccccc1,-10.7,-2.2,3.7,-14.7,1.2,27.0*
CCCCOC(=O)C1=C(C)NC(=O)NC1c1ccc2c(c1)OCO2 (stereo not drawn),-8.2,-2.9,12.2,-4.2,-0.2,-5.1
COc1cc(N2CCCC2)c(OC)cc1/C=C1/NC(=S)NC1=O,-12.0,32.3*,16.7,-13.6,30.4,26.0
CCCCN1C(N)=NC[C@@H]1Cc1ccc(O)cc1,-5.3,-3.0,9.3,5.3,-0.2,9.7
Cc1ccc(C(=O)NCCNc2ncc(C(F)(F)F)cc2Cl)cc1[N+](=O)[O-],-16.1,-6.6,27.2*,-20.4,6.9,11.3
CCOC(=O)c1cnc2c(C)cc(Cl)cc2c1NCCCN1CCOCC1,1.7,-2.0,1.0,-2.0,1.9,-9.8
Cc1cccc(N2CN(Cc3ccco3)CNC2=S)c1,-6.7,-3.0,6.6,4.9,0.6,1.2
O=C(Nc1ccc(Cl)cc1)Nc1nnc(CSc2ccc(Cl)cc2)s1,-0.3,0.1,-5.9,-4.0,2.0,5.7
O=C(c1noc2c1CCCC2)N1CCN(c2ccc(F)cc2)CC1,3.1,2.2,-0.8,3.1,3.1,29.1*
Cc1nc2sccn2c(=O)c1S(=O)(=O)Nc1ccc(N2CCN(S(C)(=O)=O)CC2)cc1,-14.6,-1.2,33.6*,-16.3,19.1,18.0
Cn1nnnc1SCc1nc2scc(-c3ccc(Cl)cc3)c2c(=O)[nH]1,-14.1,5.9,8.5,-21.7,12.4,-0.9
CN(CC(=O)NCc1ccco1)CC(=O)Nc1c(Cl)cccc1Cl,18.2*,4.6,-7.7,13.4,2.3,-12.4
CC(=O)/C=C1\SC(CC(=O)O)C(=O)N1c1ccccc1 (stereo not drawn),11.9,-0.8,-8.4,21.6*,1.3,-11.8
CCn1c(=O)n(CCc2ccccc2)c(=O)c2c3c(sc21)CCCC3,-1.1,-2.5,0.7,2.8,-1.1,-1.6
C=CCN(c1ccccc1OC)S(=O)(=O)c1cccc(C(=O)OCC(=O)c2c(N)n(C)c(=O)n(C)c2=O)c1,-34.2,-3.3,26.9*,-13.4,15.3,14.3
COc1cc(C=O)ccc1OCCCOc1ccccc1[N+](=O)[O-],-6.5,-1.4,8.1,-3.4,8.3,0.9
COc1ccc(C(=O)N2CCCC(C)(C(=O)NS(=O)(=O)C3CC3)C2)c(OC)c1 (stereo not drawn),3.9,-0.2,-0.9,5.4,0.7,1.0
Cc1cccc(C)c1NC(=O)CN(C)C(=O)[C@H](C)NC(=O)c1ccco1,-3.1,-0.1,7.6,24.1*,0.8,-8.2
CCOc1ccc(NC(=O)Nc2cc(OCC(F)(F)F)cc(OCC(F)(F)F)c2)cc1,-14.9,1.3,28.0*,-9.2,9.7,8.6
COc1ccc(C(=O)N2CCN(S(=O)(=O)c3ccc(C)cc3C)CC2)cc1OC,-6.6,0.8,-3.9,-1.4,3.0,-10.8
CCOC(=O)C1CCCN(Cc2nc3ccc([N+](=O)[O-])cc3c(=O)n2-c2ccc(OC)cc2OC)C1 (stereo not drawn),-13.0,29.2*,2.2,-24.0,6.2,9.7
Cc1occc1C(=O)N/N=C/C=C/c1ccc(N(C)C)cc1,-0.9,-4.5,12.6,2.4,0.6,-3.2
CN(C)S(=O)(=O)c1cc(NC(=O)c2cc(=O)c3ccccc3o2)ccc1Cl,-2.2,2.6,15.0,-3.2,17.9,2.0
CN1CCC(=C2c3ccccc3C(O)c3ccccc32)CC1 (stereo not drawn),-18.6,-7.1,98.7*,-20.0,2.4,96.2*
COc1ccc(CCNC(=O)CSc2ncn[nH]2)cc1,6.3,0.3,-10.2,16.9,0.6,1.8
SMILES,M5 PAM,M5 ag,M5 antag,M4 PAM,CHRM4 agonist,CHRM4 antagonist
COc1ccc(CCNC(=O)c2cc(-c3cc(C)cc(C)c3O)n[nH]2)cc1OC,-10.6,-3.9,8.0,-8.5,5.8,39.4*
CC(=O)Nc1ccc(S(=O)(=O)CCC#N)cc1,39.7*,-4.6,9.8,6.9,1.5,-6.6
O=c1[nH]c(Cc2ccccn2)nc2scc(-c3ccc(Cl)cc3)c12,6.8,4.2,-2.9,9.7,1.1,-10.5
Cc1ccc2c(c1)NC(=O)C(CC(=O)NCCN(CC(C)C)CC(C)C)O2 (stereo not drawn),-8.1,-6.1,4.8,-7.5,0.4,-13.1
CN(C)S(=O)(=O)c1cccc(NC(=O)c2ccc(COc3ccccc3)cc2)c1,-21.9,8.1,26.9*,-18.2,24.5,21.7
O=C(CN1C(=O)NC2(CCc3ccccc32)C1=O)NCc1ccc(Cl)cc1 (stereo not drawn),-0.3,1.6,8.4,23.7*,2.3,-9.3
Cc1ccc(CN2CC(C(=O)N3CC=C(c4ccccc4)CC3)CC2=O)cc1 (stereo not drawn),3.5,0.7,-16.0,1.8,7.4,-5.7
O=C(C1=C(O)C(=O)N(c2nccs2)C1c1ccccc1)c1cc2ccccc2o1 (stereo not drawn),-24.0,65.1*,8.3,-17.2,29.0,10.9
O=C1C(Cl)=C(Nc2ccc(O)cc2)C(=O)c2ccccc21,-25.8,-18.7,41.1*,-23.7,-2.1,63.6*
CC(C)CNC(=O)NC(=O)COc1ncnc2sccc12,-4.0,1.9,5.6,28.2*,1.1,11.9
Cc1ccccc1SCC(=O)OCC(=O)Nc1sccc1C(N)=O,-19.5,8.9,39.6*,-12.1,18.5,30.7*
COc1cccc(Nc2nc(C(N)Cc3ccc(Cl)cc3)cs2)n1 (stereo not drawn),0.6,49.3*,13.4,1.3,47.5*,25.9
Cc1cc(/C=C2\C(=N)N3N=C(S(C)(=O)=O)SC3=NC2=O)c(C)n1Cc1ccccc1,1.9,0.1,6.3,1.5,0.6,-0.5
COc1ccc(C2C(C(=O)O)CCC(=O)N2c2ccc(OC)cc2)cc1 (stereo not drawn),-4.4,0.6,-5.2,-3.8,1.6,2.0
CCC[N+]1(CC#CCC(c2ccccc2)c2ccccc2)CCCCC1,-15.2,-5.1,13.8,-17.5,1.1,27.0*
O=C(O)CCCC(=O)N1CCCC1,20.6*,1.2,-16.2,13.4,1.4,-8.4
C[C@@H]1CN([C@H](C)CO)C(=O)c2cc(Br)cnc2O[C@H]1CN(C)C(=O)Nc1ccc2c(c1)OCO2,3.2,0.9,1.8,1.1,1.2,-6.1
CCCCCCCCCCCCCCCC[n+]1ccc(/C=N/O)cc1,-17.2,-7.1,27.5*,-12.5,0.6,13.7
Cc1cc(NC2CCCCC2)nc(NCc2ccccc2)n1,-19.4,5.7,30.1*,-12.6,23.4,25.5
Cc1cc(C)n(CC(=O)NC2C(=O)N3C(C(=O)O)=C(CSc4nnc(C)s4)CSC23)n1 (stereo not drawn),1.2,-4.3,-1.4,16.1,1.0,-1.9
